# Screening results as filed in PubChem BioAssay.
# HSF1 inh – HSF1 inhibition. NIH3T3-HGL HSE-luciferase, MG132-induced, luminescence 8 h; hits give low values. activity change, negative = inhibition, % at 7.5 µM (by protocol). 0.77% of 300,000 active;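 active = more than half of replicate wells show activity change below -50%, luminescence cut by over half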;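 also: luciferase reports HSF-1 transcriptional activity via heat shock element; 0% = median of DMSO wells and -100% = zero luminescence signal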
# PolyA inh – yeast polyadenylation inhibition; S. cerevisiae SKY197-pL101 polyadenylation reporter, beta-gal luminescence; efflux-impaired pdr1/pdr3 knockout yeast; score 100 = 6 SD above DMSO; activity score, % at 12 µM; 0.02% of 300,000 active;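 active = lowest replicate activity score at least 50, where 100 means six control SD above control mean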;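 also: yeast exposed to compound for 9 h at 30 °C; higher score means more reporter readthrough which indicates perturbed polyadenylation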
# PERK inhibitor – blocks human PERK kinase. Q9NZJ5. CHO PERK-DD fusion, SEAP luminescence translation reporter. inhibition, % at 5.6 µM. 0.17% of 220,000 active;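 active = inhibition above the mean inhibition of all tested compounds plus 3 SD, set separately per screening campaign, cut at about 2.9% in these data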;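 also: PERK kinase domain activated by AP20187 dimerizer at 100 nM; 0% = DMSO with dimerizer and 100% = rapamycin at 8.4 µM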
# STAT3 act – increases IL-6 driven STAT3 reporter signal; U3A cells, IL-6 STAT3-luciferase reporter, luminescence; 100% = signal with IL-6 EC80 alone; activation (% of control), % at 5.6 µM; 0.91% of 190,000 active;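 active = activation above the screen-wide mean of compound activation plus 3 SD, cut at about 130% in these data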;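 also: 0% = background luminescence of wells with medium and substrate only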
#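 Detection: reporter luminescence signal / Assay system: STAT1-lacking human U3A cells, STAT3 luciferase reporter / Incubation: compound pre-incubation 1 h before IL-6, then 6 h stimulation at 37 °C / Control set: IL-6-only high control / Read-out: % activation relative to IL-6 control / Probe or stimulus: Interleukin-6, 33 ng/mL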
# AHR act – human AHR activation; P35869; AHR-responsive luciferase reporter cells, luminescence; activation, % at 5 µM; 2.5% of 320,000 active; in the data active = activation above about 47%;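 also: 0% = vehicle wells and 100% = reference agonist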
# Hsp70 act – switches on Hsp70 transcription; HeLa Hsp70 promoter luciferase reporter, luminescence; scaled: vehicle 0, proteasome-inhibitor control 100%; activation, % at 10 µM; 0.04% of 200,000 active; AID 1203;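 active = activation above the mean across all tested compounds plus 3 SD, cutoff set per campaign, cut at about 5.5% in these data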;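 also: 100% = MG132 at 30 µM as the positive control and 0% = DMSO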
# Starred values were filed as active, the others as inactive; x = not tested or not shown. Most compounds without a hit are left out; they make up all but 3.6% or so of the library.
SMILES,HSF1 inh,PolyA inh,PERK inhibitor,STAT3 act,AHR act,Hsp70 act
COc1ccc(/C=N/Nc2nc3ccccc3[nH]2)c(OC)c1OC,110,2,-3,x,51*,x
CN(C)c1ccc(NC(=O)CSc2nnc(-c3cnccn3)n2C)cc1,-3,7,x,x,51*,x
Cc1ccccc1OCCC(=O)Nc1cc(S(=O)(=O)N2CCOCC2)ccc1OC(C)C,-2,8,x,x,-1,x
O=C(Oc1coc(CSc2nnc(NC(=O)C3CC3)s2)cc1=O)c1c(F)cccc1F,-6,13,0,92,-2,0
Cc1ccc(CNC(=O)CN(C(=O)N2CCN(C)CC2)S(=O)(=O)c2ccc(C)cc2)cc1,2,-19,x,x,-2,x
O=c1[nH]c(/C=C/c2ccc(Br)cc2)nc2c1cnn2-c1ccccc1,0,-2,3,107,54*,0
Cc1cccc(/C=N\NC(=O)c2csnn2)c1,31,10,1,100,70*,0
CC(=O)c1c(C)[nH]c(C(=O)NCc2ccccc2Cl)c1C,5,1,-1,84,-5,0
O=C(Nc1ccc(O)cc1)C1CCCN1S(=O)(=O)c1ccc(F)cc1 (configuration not stated),4,-12,1,102,79*,0
Cc1cc(C)cc(C(=O)Nc2nc3ccccc3[nH]2)c1,13,-6,x,x,57*,x
COc1ccc(NC(=O)Nc2ccc(O)c3ccccc23)cc1,-42,-9,x,x,75*,x
Cc1ccccc1NC(=O)N1C2CCCC1CC(NC(=O)C1CC1)C2 (configuration not stated),-70*,-7,1,102,-1,0
Nc1nc(/C=C/c2cccnc2)nc(-c2ccccc2O)n1,-42,-37,2,84,28,0
O=c1c(O)c(-c2ccc3c(c2)OCO3)oc2ccccc12,6,-1,-1,88,69*,0
CNc1nc2c(-c3ccc(Cl)cc3)nnn2c2ccccc12,8,15,x,x,24,x
COc1cc(C2NC(=O)NC(C)=C2C(C)=O)ccc1O (configuration not stated),0,-7,2,x,0,x
CN(C)S(=O)(=O)c1cccc(C(=O)NCCOC(=O)c2cc(F)c(F)cc2Cl)c1,2,2,x,x,-3,x
Cc1ccc2c(c1)N(C(=O)CCC(=O)O)CCO2,3,9,0,99,1,0
CCOC(=O)c1c(C)n(C)c2cc(-c3cccc(C(F)(F)F)c3)c(O)cc12,-4,4,2,86,49*,0
CSc1ccc(N=Nc2c(C)[nH]n(C)c2=O)cc1,20,-3,-1,x,75*,x
Cn1c(NCc2c[nH]c3ccccc23)nc2ccccc21,13,-2,-1,141*,74*,0
Cc1ccc2nc(NC(=O)c3cccs3)sc2c1,x,x,0,44,64*,0
CC(C)(C)C1CCC(=NNC(=O)c2ccccc2-n2cccc2)CC1 (configuration not stated),3,2,1,102,70*,0
Cc1sc2nc(CSC(C)C(=O)N(C)CC(=O)Nc3ccccc3C(F)(F)F)[nH]c(=O)c2c1C (configuration not stated),-5,-11,x,x,3,x
Cc1ccc(NC(=S)NNC(=O)c2ccco2)cc1,0,7,0,93,2,0
SMILES,HSF1 inh,PolyA inh,PERK inhibitor,STAT3 act,AHR act,Hsp70 act
CC1=NN=C(c2ccccc2)C(c2c[nH]c3ccccc23)N1O (configuration not stated),5,7,2,104,68*,0
CC1(C)Cc2c(sc3[nH]c(=O)n(CC(=O)NCC4CCCO4)c(=O)c23)CO1 (configuration not stated),-3,2,x,x,1,x
C[N+]1=C(/C=C/Nc2ccccc2Cl)C(C)(C)c2ccccc21,-27,-2,1,102,2,0
CC(=NCCc1ccccc1)C1=C(O)CSC1=O,-79*,-1,-1,93,49*,0
CCOc1ccc(S(=O)(=O)NCc2ccc3c(c2)OCO3)cc1,-4,-4,x,x,0,x
COc1ccc(C2NC(=S)NC3=C2CCCC3=C2SCCS2)cc1 (configuration not stated),-56*,14,1,80,2,0
O=C(Nc1ccccc1)c1nc2ccccc2s1,24,3,0,85,33,0
Clc1cccc(Nc2nc(-c3cccnc3)cs2)c1,16,14,0,157*,55*,0
COc1ccc(/C=C/C(=O)c2ccc(OC)cc2OC)cc1,2,2,1,x,-3,0
Cc1ccc(S(=O)(=O)Nc2cccc(C(=O)NCc3ccccn3)c2)cc1F,1,20,x,x,1,x
N#CCCCC#Cc1ccc2c(c1)COc1c3ccccc3nn1-2,-64*,6,x,x,-9,x
O=C(NC(NC(=S)Nc1ccc(Cl)c(Cl)c1)C(Cl)(Cl)Cl)c1ccco1 (configuration not stated),0,2,0,98,4,0
Cc1cc(C(=O)Cn2cncn2)c(C)n1CCc1ccc(F)cc1,13,6,1,94,60*,0
COc1ccc(C2=Nn3c(nnc3-c3ccccn3)SC2)cc1OC,-8,10,0,115,7,0
CCCN(CC(=O)Nc1ccccc1C)C(=O)CSc1ccccc1C,x,x,x,x,0,x
O=C(CSc1ccc2nnc(-c3ccccc3)n2n1)NCc1ccc2c(c1)OCO2,-1,8,0,99,56*,1
COc1ccc(-n2c(SCC(=O)NCC3CCCO3)nc3n[nH]c(C)c3c2=N)cc1 (configuration not stated),x,0,1,97,11,0
CC(C)n1nnnc1-c1cccc(Cl)c1,-5,-11,1,96,-4,0
O=C(NC(=S)Nc1nc2c(s1)CCCC2)c1ccc(C(=O)c2ccccc2)cc1,-1,13,0,90,10,0
COc1ccccc1-c1nn2c(=O)cc(C)nc2s1,-1,-11,0,97,62*,0
O=C(NC(=S)Nc1ccc(N2CCCCC2)cc1)c1ccc2c(c1)OCCO2,-61*,-11,0,96,0,0
Cc1ccc(CN2C(=O)C(C)Nc3ncnc(N4CCN(c5ccccn5)CC4)c32)cc1 (configuration not stated),-30,13,x,x,60*,x
CCc1nnc(NC(=O)c2oc3ccccc3c2COC(C)C)s1,x,x,x,x,74*,x
Cc1ccc(NC(=O)COc2ccccc2C(=O)Nc2ccccc2)cc1Cl,25,-3,0,104,8,0
Cc1cc(C(=O)N(C)Cc2c(F)cccc2Cl)c2ccccc2n1,-7,14,x,x,7,x
SMILES,HSF1 inh,PolyA inh,PERK inhibitor,STAT3 act,AHR act,Hsp70 act
Clc1ccc(-c2nn3c(-c4ccccc4)nnc3s2)cc1,-2,-11,0,94,-16,0
CCOC(=O)c1cnc2ccccc2c1Nc1ccc2c(c1)OCCO2,-61*,-10,-1,81,1,0
COC(=O)c1ccc2c(=O)[nH]c(COC(=O)c3c(-c4ccccc4Cl)noc3C)nc2c1,3,-1,x,x,0,x
Cc1cccc(N2CCN(C(=O)c3ccc(S(=O)(=O)N(C)c4ccccc4)cc3)CC2)c1C,x,x,x,x,-3,x
N#CCC(=O)c1sccc1-n1cccc1,-1,-14,2,105,12,0
Cc1cc(C(=O)CCl)c(C)n1CCc1ccccc1,12,-34,0,117,61*,0
COc1cccc2c1OCC(C(=O)O)C2 (configuration not stated),-1,10,1,102,0,0
